Assay [1] deals with L5178Y. Description: Cytotoxicity against multi-drug resistant mouse L5178Y cells transfected with ABCB1 gene assessed as inhibition of cell growth incubated for 24 hrs by MTT assay. It counts as functional, cell-based. The essentials:
(§1)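 L5178Y parental and human ABCB1 retrovirus-transfected lines were grown in McCoy's 5A with 10% heat-inactivated horse serum, and the MDR line was kept under colchicine 60 ng/mL. Cells were seeded at 1×10^4/well and given 2-fold dilutions from 100 μM maximum, in duplicate, for 24 h. MTT was added for 4 h, then SDS/HCl overnight at 37 °C, with OD read at 550 nm (ref 630 nm). Growth inhibition was computed against cell and medium controls, and IC50 came from curve fitting (mean ± SD).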
On the technique in general: Tetrazolium dyes change colour on reduction, which living cells bring about.

For assay [2], the system named is L5178Y. The experiment in a line: Modulation of P-glycoprotein mediated Rhodamine-123 efflux in multi-drug resistant mouse L5178Y cells tranfected with ABCB1 gene assessed as fluorescence activity ratio at 2 uM preincubated for 10 mins followed by rhodamine-123 addition and measured after 20 mins by flow cytometric analysis (reference value: 1.01). It counts as cell-based. The conditions noted are these: filed as modulator, time 30.0 min. The method in brief:
(§2)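 Cells were held in serum-free McCoy's 5A with compound at 2.0 or 20 μM, verapamil 20 μM as positive control and DMSO 2% as solvent control, for 10 min at room temperature. R123 was then added (5.2 μM final) for 20 min at 37 °C, followed by two washes into PBS and flow cytometry (FL-1 mean fluorescence). FAR = (MDR treated/untreated FL-1) divided by (PAR treated/untreated FL-1).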

The subject of assay [3] is L5178Y. Description: Cytotoxicity against parental mouse L5178Y cells assessed as inhibition of cell growth incubated for 24 hrs by MTT assay. It is filed as functional, cell-based. The essentials: as §1
In assay [4] the test system is L5178Y. Description: Synergistic cytotoxicity against multi-drug resistant mouse L5178Y cells transfected with ABCB1 gene assessed as combination index measured after 48 hrs in the presence of doxorubicin by MTT assay. It is filed as functional. The essentials:
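This was a fixed-ratio checkerboard in L5178Y-MDR cells, with doxorubicin diluted from 14.7 to 0.1 μM against serial dilutions of the modulator. Cells were seeded at 2×10^5/mL, incubated 48 h, and read by MTT. Each curve was fitted linearly to the Chou–Talalay median-effect equation, keeping only fits with r > 0.90. CI at 50% inhibition is given as the mean ± SD of three CI values from different drug ratios.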

The test system of assay [5] is L5178Y. The experiment in a line: Modulation of P-glycoprotein mediated Rhodamine-123 efflux in multi-drug resistant mouse L5178Y cells tranfected with ABCB1 gene assessed as fluorescence activity ratio by measuring fold change at 20 uM preincubated for 10 mins followed by rhodamine-123 addition and measured after 20 mins by flow cytometric analysis relative to verapamil. It is filed as cell-based. The note with it: filed as modulator, time 30.0 min. The method in brief:
as §2

In assay [6] the test system is L5178Y. Description: Modulation of P-glycoprotein mediated Rhodamine-123 efflux in multi-drug resistant mouse L5178Y cells tranfected with ABCB1 gene assessed as fluorescence activity ratio by measuring fold change at 2 uM preincubated for 10 mins followed by rhodamine-123 addition and measured after 20 mins by flow cytometric analysis relative to verapamil. It counts as cell-based. The note with it: filed as modulator, time 30.0 min. The method in brief:
as §2

A word on the IC50: it is the concentration at which inhibition is half-maximal.

SMILES strings stand for the structures.

`COc1cc(O)c2c(c1)O[C@H](c1ccc(O)cc1)C/C2=N\Nc1ccc(Br)cn1`: the half-inhibitory concentration (IC50) is 12.7 µM in assay [1] and 4.3 µM in assay [3]. Also, the Ratio in assay [2] came out at 2.1.
Consider `O=C(N/N=C1\C[C@@H](c2ccc(O)cc2)Oc2cc(O)cc(O)c21)c1ccco1` (stereo in doubt), for which the half-maximal inhibitory concentration (IC50) in assay [1] and in assay [3] was at least 11.3 µM in each case. Besides, in assay [2], the Ratio is 0.86.
Turning to `CCN(CC)CC(O)COc1ccc([C@@H]2CC(=O)c3c(O)cc(OC)cc3O2)cc1` (stereo partly drawn), the IC50 in assay [1] and in assay [3] was at least 11.3 µM in each case. In addition, the Ratio in assay [2] turned out to be 4.06.
Regarding `COc1cc(O)c2c(c1)O[C@H](c1ccc(O)cc1)CC2=O` [SAKURANETIN], the IC50 in assay [1] and in assay [3] was at least 11.3 µM throughout. For the same molecule, in assay [2], the Ratio worked out at 1.06.
As to `COc1ccc([C@@H]2C/C(=N\NC(=O)c3ccco3)c3c(O)cc(OC)cc3O2)cc1`, the results for the IC50 in assay [1] and in assay [3] were 3.4 µM and 2.7 µM, respectively. Moreover, in assay [2], the Ratio was 2.24.
As to `COc1cc(O)c2c(c1)O[C@H](c1ccc(O)cc1)C/C2=N\NC(=O)c1cccs1`, the IC50 in assay [1] came out at 12 µM; in assay [3], 9.4 µM. In addition, the Ratio in assay [2] worked out at 1.39.
In the same order, the values of `COC(=O)C1CCN(CC(O)COc2ccc([C@@H]3CC(=O)c4c(O)cc(OC)cc4O3)cc2)CC1` (stereo partly drawn) are at least 11.3 µM, at least 11.3 µM and 8.01.
For `COc1cc(O)c2c(c1)O[C@H](c1ccc(O)cc1)C/C2=N\NC(=O)Cc1c[nH]c2ccccc12`, in that order: at least 11.3 µM, at least 11.3 µM and 1.12.
In the same order, the values of `COc1cc(O)c2c(c1)O[C@H](c1ccc(OCC(O)Cc3c[nH]c4ccccc34)cc1)CC2=O` (stereo partly drawn) are at least 11.3 µM, at least 11.3 µM and 0.86.
For the molecule `COc1cc(O)c2c(c1)O[C@H](c1ccc(O)cc1)C/C2=N\NC(=O)c1ccco1`, the concentration for half-maximal inhibition (IC50) in assay [1] and in assay [3] was at least 11.3 µM in each case. For the same molecule, the Ratio in assay [2] came to 1.28.
With `Oc1ccc([C@@H]2C/C(=N\N=C\c3c[nH]c4ccccc34)c3c(O)cc(O)cc3O2)cc1`, the 50% inhibitory concentration (IC50) in assay [1] and in assay [3] was at least 11.3 µM each time. For the same molecule, the Ratio in assay [2] came to 0.95.
Regarding `COc1cc(O)c2c(c1)O[C@H](c1ccc(O)cc1)C/C2=N\NC(=O)OCc1ccccc1`, the IC50 in assay [1] and in assay [3] was at least 11.3 µM in each case. Besides, the Ratio in assay [2] came to 4.14. For the same molecule, the CI in assay [4] is given as 0.638. The fold change (FC) in assay [5] amounted to 7.
For the molecule `COc1ccc([C@@H]2C/C(=N\Nc3ccccc3)c3c(O)cc(OC)cc3O2)cc1`, the IC50 in assay [1] and in assay [3] was at least 11.3 µM in each case. The Ratio in assay [2] worked out at 1.8.
As to `COc1cc(O)c2c(c1)O[C@H](c1ccc(OCC(O)CSc3ccccc3)cc1)CC2=O` (stereo partly drawn), the concentration for half-maximal inhibition (IC50) in assay [1] and in assay [3] was at least 11.3 µM in each case. For the same molecule, the Ratio in assay [2] was determined as 0.92.
As for `Oc1ccc([C@@H]2C/C(=N\Nc3cnccn3)c3c(O)cc(O)cc3O2)cc1`, the half-maximal inhibitory concentration (IC50) in assay [1] and in assay [3] was at least 11.3 µM each time. Also, the Ratio in assay [2] was found to be 1.65.
With `COc1cc(O)c2c(c1)O[C@H](c1ccc(O)cc1)C/C2=N\N`, the IC50 in assay [1] and in assay [3] was at least 11.3 µM each time. Besides, the Ratio in assay [2] was determined as 1.26.
Consider `COc1ccc([C@@H]2C/C(=N\Nc3ccc(Br)cn3)c3c(O)cc(OC)cc3O2)cc1`, for which the IC50 in assay [1] came out at 10.7 µM; in assay [3], 8 µM. In assay [2], the Ratio turned out to be 10.7.
As to `COc1cc(O)c2c(c1)O[C@H](c1ccc(OCC(O)CNC3CCN(Cc4ccccc4)CC3)cc1)CC2=O` (stereo partly drawn), the IC50 in assay [1] and in assay [3] was at least 11.3 µM each time. Besides, the fold change (FC) in assay [6] was determined as 2; in assay [5], 6. Further, the Ratio in assay [2] is 18.7. Besides, in assay [4], the CI came to 0.108.
`COc1ccc([C@@H]2C/C(=N\N)c3c(O)cc(OC)cc3O2)cc1`: the 50% inhibitory concentration (IC50) in assay [1] and in assay [3] was at least 11.3 µM each time. The Ratio in assay [2] came out at 0.85.
As to `COc1cc(O)c2c(c1)O[C@H](c1ccc(O)cc1)C/C2=N\NC(=O)c1ccc(C(F)(F)F)cc1`, the IC50 in assay [1] and in assay [3] was at least 11.3 µM each time. In addition, the Ratio in assay [2] is 0.83.
Turning to `COc1cccc(/C=N/N=C2\C[C@@H](c3ccc(O)cc3)Oc3cc(OC)cc(O)c32)c1`, the IC50 in assay [1] and in assay [3] was at least 11.3 µM in each case. Besides, in assay [2], the Ratio is 0.78.
Consider `COc1cc(O)c2c(c1)O[C@H](c1ccc(OCC(O)CCl)cc1)CC2=O` (stereo partly drawn), for which the 50% inhibitory concentration (IC50) in assay [1] and in assay [3] was at least 11.3 µM each time. Besides, the Ratio in assay [2] was found to be 1.33.
In the case of `Oc1ccc([C@@H]2C/C(=N\Nc3ccccc3)c3c(O)cc(O)cc3O2)cc1`, the 50% inhibitory concentration (IC50) in assay [1] and in assay [3] was at least 11.3 µM each time. Also, the Ratio in assay [2] is 1.16.
`COc1ccc([C@@H]2C/C(=N\NC(=O)OCc3ccccc3)c3c(O)cc(OC)cc3O2)cc1`: the IC50 in assay [1] is 7.2 µM; in assay [3] it was above 100 µM. The Ratio in assay [2] stood at 0.94. The CI in assay [4] stood at 0.445.
With `COc1ccc([C@@H]2CC(=O)c3c(O)cc(OC)cc3O2)cc1`, the IC50 in assay [1] and in assay [3] was at least 11.3 µM each time. In addition, in assay [2], the Ratio was 1.03.
Regarding `COc1cc(O)c2c(c1)O[C@H](c1ccc(OCC(O)CN3CCCCC3)cc1)CC2=O` (stereo partly drawn), the half-inhibitory concentration (IC50) in assay [1] was determined as 17.4 µM; in assay [3], 9.3 µM. The Ratio in assay [2] was found to be 3.08.
For `COc1cc(O)c2c(c1)O[C@H](c1ccc(O)cc1)C/C2=N\NC(=O)c1ccc(N)cc1`, in that order: at least 11.3 µM, at least 11.3 µM and 0.96.
With `O=C1C[C@@H](c2ccc(O)cc2)Oc2cc(O)cc(O)c21` [NARINGENIN], the IC50 in assay [1] and in assay [3] was at least 11.3 µM each time. For the same molecule, the Ratio in assay [2] was 0.72.
Turning to `Oc1ccc([C@@H]2C/C(=N\Nc3ccc(Br)cn3)c3c(O)cc(O)cc3O2)cc1`, the IC50 in assay [1] and in assay [3] was at least 11.3 µM throughout. The Ratio in assay [2] was 1.08.
Take `O=C(N/N=C1\C[C@@H](c2ccc(O)cc2)Oc2cc(O)cc(O)c21)c1cccs1` (stereo in doubt): the IC50 in assay [1] and in assay [3] was at least 11.3 µM each time. In addition, the Ratio in assay [2] amounted to 0.92.
Take `COc1ccc([C@@H]2C/C(=N\NC(=O)c3ccc(N)cc3)c3c(O)cc(OC)cc3O2)cc1`: the half-inhibitory concentration (IC50) came to 1.3 µM in assay [1] and 3.9 µM in assay [3]. Further, the Ratio in assay [2] amounted to 1.32.
In the same order, the values of `COc1cc(O)c2c(c1)O[C@H](c1ccc(O)cc1)C/C2=N\Nc1ccccc1` are at least 11.3 µM, at least 11.3 µM and 1.16.
For `O=C(N/N=C1\C[C@@H](c2ccc(O)cc2)Oc2cc(O)cc(O)c21)OCc1ccccc1`, in that order: at least 11.3 µM, at least 11.3 µM and 0.76.
In the same order, the values of `O=C(Cc1c[nH]c2ccccc12)N/N=C1\C[C@@H](c2ccc(O)cc2)Oc2cc(O)cc(O)c21` are at least 11.3 µM, at least 11.3 µM and 1.
As for `N/N=C1\C[C@@H](c2ccc(O)cc2)Oc2cc(O)cc(O)c21`, the IC50 in assay [1] and in assay [3] was at least 11.3 µM throughout. Further, the Ratio in assay [2] was found to be 0.72.
On to `Cn1cccc1/C=N/N=C1\C[C@@H](c2ccc(O)cc2)Oc2cc(O)cc(O)c21`, for which the half-inhibitory concentration (IC50) in assay [1] and in assay [3] was at least 11.3 µM throughout. Moreover, the Ratio in assay [2] was found to be 0.64.
Turning to `COc1cc(O)c2c(c1)O[C@H](c1ccc(OCC3CO3)cc1)CC2=O` (stereo partly drawn), the IC50 in assay [1] and in assay [3] was at least 11.3 µM in each case. The Ratio in assay [2] was found to be 1.17.
As for `COc1ccc([C@@H]2C/C(=N\NC(=O)Cc3c[nH]c4ccccc34)c3c(O)cc(OC)cc3O2)cc1`, the IC50 in assay [1] was 7.5 µM; in assay [3], 8.6 µM. Also, the Ratio in assay [2] is 2.47.
In the same order, the values of `CN(C)C(=S)N/N=C1\C[C@@H](c2ccc(O)cc2)Oc2cc(O)cc(O)c21` are at least 11.3 µM, at least 11.3 µM and 2.17.

These data come from ChEMBL document CHEMBL5244266, “Nitrogen-containing naringenin derivatives for reversing multidrug resistance in cancer” (Bioorg Med Chem, 2020).
